Assay results from different studies.
Each line is one published result; the experiments were not run side by side.
SLC6A2: Sodium-dependent noradrenaline transporter (SLC6A2, Homo sapiens, UniProt P23975)
CECR2: Chromatin remodeling regulator CECR2 (CECR2, Homo sapiens, UniProt Q9BXF3)

SMILES | target | test | test system | conditions | measurement | value
Fc1ccc(C(c2ccc(F)cc2)c2nnnn2CCCN2CCC(Cc3ccccc3)CC2)cc1 | SLC6A2 | transporter uptake, inhibitor | HEK293 | 1 µM | inhibition | 39.7%
Cc1cnc(Nc2ccc(OCCN3CCCC3)cc2)nc1Nc1cccc(S(=O)(=O)NC(C)(C)C)c1 | CECR2 | thermal stability, DSF |  | 10 µM | ΔTm | 0.12 °C
Clc1ccc(C(c2ccccc2)c2nnnn2CCCN2CCC(Cc3ccccc3)CC2)cc1 (stereo not drawn) | SLC6A2 | transporter uptake, inhibitor | HEK293 | 1 µM | inhibition | 93.4%
CNC(=O)c1cc(Oc2ccc(NC(=O)Nc3ccc(Cl)c(C(F)(F)F)c3)cc2)ccn1 | Serine/threonine-protein kinase Chk2 (CHEK2, Homo sapiens, UniProt O96017, R145W) | enzyme activity, inhibitor |  | 0.3 µM | inhibition | -8%
CC(C)(C)c1nc2c(s1)c1nc(N)ncc1c1ccc(NS(=O)(=O)c3c(F)cccc3F)c(F)c12 | Mitotic checkpoint serine/threonine-protein kinase BUB1 beta (BUB1B, Homo sapiens, UniProt O60566) | enzyme activity, inhibitor, radiometric |  | 1 µM | remaining activity | 89%
Cc1ccc(C(=O)Nc2ccc(CN3CCN(C)CC3)c(C(F)(F)F)c2)cc1C#Cc1cnc2cccnn12 | Peripheral plasma membrane protein CASK (CASK, Homo sapiens, UniProt O14936) | cell-free assay |  | 23.5 nM | remaining signal | 84%
Cc1cc(NC(=O)c2cccc3cc(-c4cccc5[nH]nc(N)c45)ccc23)ccc1F | Serine/threonine-protein kinase Chk2 (CHEK2, Homo sapiens, UniProt O96017, I157T) | enzyme activity, inhibitor |  | 0.1 µM | activity vs control | 72%
Nc1ncnc2occ(-c3ccc(NC(=O)Nc4cc(C(F)(F)F)ccc4F)cc3)c12 | Serine/threonine-protein kinase WNK4 (WNK4, Homo sapiens, UniProt Q96J92) | cell-free assay, inhibitor |  | 20 µM | remaining signal | 17%
CC(C)CCC[C@@H](C)[C@H]1CC[C@H]2[C@@H]3[C@H](O)CC4=CC(=O)CC[C@]4(C)[C@H]3CC[C@]12C | 7-alpha-hydroxycholest-4-en-3-one 12-alpha-hydroxylase (Homo sapiens, UniProt Q9UNU6) | enzyme activity, substrate |  |  | Km | 0.505 µM
CC(=O)N[C@H]1CSSC[C@@H](C(=O)N[C@H](Cc2c[nH]c3ccccc23)C(N)=O)NC(=O)[C@@H](Cc2ccccc2)NC(=O)[C@H](CCCNC(=N)N)NC1=O | Melanocortin receptor 4 (MC4R, Homo sapiens, UniProt P32245) | cAMP, agonist | HEK293 | 3 min | Emax | 0%
c1ccc(CCCC2CCN(CCCn3nnnc3C(c3ccccc3)c3ccccc3)CC2)cc1 | SLC6A2 | transporter uptake, inhibitor | HEK293 | 1 µM | inhibition | 84.9%
CCCOc1ccc(OC)c(F)c1C(=O)c1ccc(C(=O)N[C@@H]2CNC[C@H]2NC(=O)c2ccc3[nH]ncc3c2)cc1 | cAMP-dependent protein kinase catalytic subunit PRKX (PRKX, Homo sapiens, UniProt P51817) | enzyme activity, inhibitor |  | 0.1 µM | remaining activity | 16%
Clc1ccc(C(c2ccccc2)c2nnnn2CCCN2CCC(CCc3ccccc3)CC2)cc1 (stereo not drawn) | SLC6A2 | transporter uptake, inhibitor | HEK293 | 1 µM | inhibition | 50.1%
Cc1ccc(Nc2nccc(N(C)c3ccc4c(C)n(C)nc4c3)n2)cc1S(N)(=O)=O | Serine/threonine-protein kinase Chk2 (CHEK2, Homo sapiens, UniProt O96017) | enzyme activity, inhibitor |  | 10 µM | inhibition | 44%
Cc1cc2c(cc1N1C(=O)c3cccc4c(Cl)ccc(c34)C1=O)n(C)c(=O)n2C | CECR2 | thermal stability, DSF |  | 10 µM | ΔTm | 3.5 °C
